Data on 20 compounds can be found in ChEMBL document CHEMBL1122163, “4-hydroxyquinoline-3-carboxylic acids as inhibitors of cell respiration. 2. Quantitative structure-activity relationship of dehydrogenase enzyme and Ehrlich ascites tumor cell inhibitions” (J Med Chem, 1982).

For test [1], the system named is L-lactate dehydrogenase, skeletal muscle M4 (Oryctolagus cuniculus). Put plainly: Ability to inhibit skeletal muscle LDH (LDH-M4); Inactive. The conditions noted are these: Muscle tissue.
In test [2] the target is T1, Malate dehydrogenase, cytoplasmic (Sus scrofa) (UniProt P11708).
T1 sequence (whole entry): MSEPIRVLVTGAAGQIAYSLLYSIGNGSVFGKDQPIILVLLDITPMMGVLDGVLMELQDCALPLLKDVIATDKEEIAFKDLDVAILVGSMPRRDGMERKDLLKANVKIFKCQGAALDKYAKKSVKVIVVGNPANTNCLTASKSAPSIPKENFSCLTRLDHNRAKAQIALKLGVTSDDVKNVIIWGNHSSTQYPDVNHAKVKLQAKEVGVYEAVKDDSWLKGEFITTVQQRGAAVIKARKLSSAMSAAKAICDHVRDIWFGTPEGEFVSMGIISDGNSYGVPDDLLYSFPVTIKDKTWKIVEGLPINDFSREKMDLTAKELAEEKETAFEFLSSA
Kind of test: Ability to inhibit cytoplasmic malate dehydrogenase; Inactive. In short, it runs like this: (§1)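 Pig heart enzyme (cytoplasmic or mitochondrial form), diluted in 0.05 M Tris pH 7.4 with 1% BSA to give 0.022–0.027 OD/min at 340 nm. Cuvette holds 0.05 M Tris pH 8.4, L-malate, NAD+ and Me2SO ± inhibitor. Equilibrated at 25 °C, then started with enzyme. Five inhibitor concentrations in triplicate; I50 from least-squares dose-response line.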

In test [3] the target is T2, Malate dehydrogenase, mitochondrial (Sus scrofa) (UniProt P00346).
T2 sequence (whole entry): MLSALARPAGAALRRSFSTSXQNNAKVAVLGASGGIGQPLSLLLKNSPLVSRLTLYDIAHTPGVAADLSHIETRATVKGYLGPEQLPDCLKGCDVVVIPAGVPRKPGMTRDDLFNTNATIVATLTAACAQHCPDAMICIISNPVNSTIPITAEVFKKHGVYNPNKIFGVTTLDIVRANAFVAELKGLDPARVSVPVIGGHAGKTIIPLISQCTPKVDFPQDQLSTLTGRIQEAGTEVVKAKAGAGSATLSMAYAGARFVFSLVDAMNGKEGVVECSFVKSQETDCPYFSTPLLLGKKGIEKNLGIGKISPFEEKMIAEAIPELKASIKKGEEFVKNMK
Put plainly: Ability to inhibit mitochondrial malate dehydrogenase; Inactive. A digest of the protocol: as §1

Molecules are shown by their SMILES. Active and inactive are the calls of the source. No cut-off for these calls is given here.

Turning to `NC(=O)c1ccc2c(O)c(C(=O)O)cnc2c1`, in test [1], the pI50 result was “inactive”. With `O=C(O)c1cnc2cc(OCc3c(Cl)c(Cl)c(Cl)c(Cl)c3Cl)ccc2c1O`, the pI50 result in test [2] and in test [1] was “inactive” throughout. As for `O=C(O)c1cnc2cc(OCCOc3ccc(Br)cc3)ccc2c1O`, the pI50 result in test [2] and in test [1] was “inactive” in each case.

Turning to `O=C(O)c1cnc2cc(OCc3ccc4ccccc4c3)ccc2c1O`, the pI50 result in test [2] and in test [1] was “inactive” in each case.

Consider `O=C(O)c1cnc2cc(OCc3ccc(Br)cc3)ccc2c1O`, for which the pI50 result in test [2] and in test [1] was “inactive” each time.

With `O=C(O)c1cnc2cc(OCCc3ccc4ccccc4c3)ccc2c1O`, the pI50 result in test [1] was “inactive”. For `O=C(O)c1cnc2cc(OCc3cccc4ccccc34)ccc2c1O`, the pI50 result in test [2] and in test [1] was “inactive” throughout. For the compound `O=C(O)c1cnc2cc(OCc3ccccc3)ccc2c1O`, the pI50 entry in test [2] and in test [1] was “inactive” in each case.

Consider `O=C(O)c1cnc2cc(OCCOc3ccc4ccccc4c3)ccc2c1O`, for which the pI50 result in test [2] and in test [1] was “inactive” throughout. For `O=C(O)c1cnc2cc(OCCOc3ccc(F)cc3)ccc2c1O`, the pI50 entry in test [2] and in test [1] was “inactive” each time.

For `O=C(O)c1cnc2cc(F)ccc2c1O`, the pI50 result in test [1] was “inactive”.

On to `O=C(O)c1cnc2cc(OCCc3ccc(Oc4ccccc4)cc3)ccc2c1O`, for which the pI50 entry in test [1] is “inactive”. As to `O=C(O)c1cnc2cc(OCCOc3ccccc3)ccc2c1O`, the pI50 result in test [2] and in test [1] was “inactive” each time. For the compound `COc1ccc2c(O)c(C(=O)O)cnc2c1`, the pI50 result in test [2], in test [3] and in test [1] was “inactive” in each case. For the compound `O=C(O)c1cnc2cc(OCCOc3ccc(Oc4ccccc4)cc3)ccc2c1O`, the pI50 result in test [1] was “inactive”.

Regarding `O=C(O)c1cnc2cc(OCCc3ccc(F)cc3)ccc2c1O`, the pI50 result in test [2] and in test [1] was “inactive” throughout. For the compound `O=C(O)c1cnc2ccccc2c1O`, the pI50 result in test [2], in test [3] and in test [1] was “inactive” in each case.

Take `O=C(O)c1cnc2cc(OCc3ccc(F)cc3)ccc2c1O`: the pI50 entry in test [2] and in test [1] was “inactive” each time. For `O=C(O)c1cnc2cc(OCc3ccc(Cl)c(Cl)c3)ccc2c1O`, the pI50 result in test [2] and in test [1] was “inactive” in each case. Regarding `O=C(O)c1cnc2cc(OCCc3ccccc3)ccc2c1O`, the pI50 entry in test [1] was “inactive”.
